Laboratory results published in ChEMBL document CHEMBL3875151, “Design, synthesis, biological evaluation and molecular docking study on peptidomimetic analogues of XK469” (Eur J Med Chem, 2016).
The source made the active and inactive calls. The calls are words filed in the database; no cut-off is given here.

Columns and labels:
[1] = Antiproliferative activity against human MCF7 cells after 48 hrs by MTT assay; format: functional, cell-based; conditions: MCF7, 48 h
How it was run: (§1)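 Cells kept in RPMI-1640 with 10% heat-inactivated FBS, 37°C, 5% CO2. 10^4 cells/well seeded, compounds (dissolved in DMSO or PBS, diluted in medium) added after 4 h at final 200, 150, 100, 50 and 10 μM for 48 h. MTT then 4 h, formazan dissolved in DMSO, OD 570 nm. Growth inhibition vs medium control; IC50 from inhibition ratios; three independent experiments in triplicate.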

[2] = Antiproliferative activity against human HeLa cells after 48 hrs by MTT assay; format: functional, cell-based; how it was run: as §1
[3] = Antiproliferative activity against human K562 cells after 48 hrs by MTT assay; format: functional, cell-based; conditions: K562, 48 h; how it was run: as §1
[4] = Anti-metastatic activity against H22 cells xenografted in Balb/c mouse assessed as inhibition of metastasized nodes on lung surface at 10 mg/kg/day, ig administered 6 days per week for two consecutive weeks measured on day 13 post dose by microscopic method relative to control; format: functional; conditions: po
How it was run: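 BALB/c mice (18~22 g, both sexes) injected via tail vein with 6 × 10^6 H22 ascites cells. After 24 h, randomized into groups of 10. Compounds given intragastrically at 10 mg/kg in 0.5% CMC-Na (2 mg/ml), vehicle to controls. Lung-surface metastatic nodes counted under microscope; inhibition rate from mean node counts vs vehicle group.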

Mus musculus [5] = assay: Toxicity in Balb/c mouse xenografted with […] cells assessed as body weight at 10 mg/kg/day, ig administered 6 days per week for two consecutive weeks (reference value: 20.17 +/- 3.66 g); format: organism-based; conditions: in vivo, po, 144 h
[6] = Anti-metastatic activity against H22 cells xenografted in Balb/c mouse assessed as lung weight at 10 mg/kg/day, ig administered 6 days per week for two consecutive weeks measured on day 12 post last dose (reference value: 0.287 +/- 0.117 g); format: functional
Mus musculus [7] = assay: Toxicity in Balb/c mouse xenografted with […] cells assessed as mouse survival at 10 mg/kg/day, ig administered 6 days per week for two consecutive weeks; format: organism-based; conditions: in vivo, po, 144 h
How it was run: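 H22 hepatocarcinoma ascites from BALB/c donor mice was diluted 1:4 in saline (3 × 10^7 cells/ml), and 0.2 mL (6 × 10^6 cells) was injected via tail vein into BALB/c mice weighing 18~22 g. After 24 h, mice were weighed and randomised into 7 groups of 10, half of each sex. Compound was given intragastrically at 2 mg/ml in 0.5% CMC-Na, with vehicle controls. Surviving animals were counted against the original number per group.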

[8] = molecular target: DNA topoisomerase 2-alpha (Homo sapiens) (UniProt P11388); assay: Inhibition of human topoisomerase-2 alpha-mediated kinetoplast DNA decatenation at 3.15 to 200 uM after 15 mins by ethidium bromide staining based agarose gel electrophoresis
How it was run: (§2)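 Human topo IIα (0.5 units) with 20 µg/mL kDNA in 50 mM Tris-HCl pH 8.0, 0.5 mM DTT, 10 mM MgCl2, 2 mM ATP. Compounds at 3.15, 12.5, 50 and 200 µM, 15 min at 37°C; stopped with SDS/glycerol. Products run on 1% agarose, 50 V, 50 min, ethidium bromide-stained, viewed under UV. Controls without enzyme and without inhibitor; etoposide reference.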

[9] = molecular target: DNA topoisomerase 2-alpha (Homo sapiens) (UniProt P11388); assay: Inhibition of human topoisomerase-2 alpha-mediated kinetoplast DNA decatenation at 3.15 to 200 uM after 15 mins by ethidium bromide staining based agarose gel electrophoresis relative to etoposide; how it was run: as §2
[10] = Antiproliferative activity against human NCI60 cells after 48 hrs by SRB assay; format: functional, cell-based; conditions: NCI60, 48 h
[11] = molecular target: DNA topoisomerase 2-alpha (Homo sapiens) (UniProt P11388); assay: Inhibition of human topoisomerase-2 alpha-mediated kinetoplast DNA decatenation after 15 mins by ethidium bromide staining based agarose gel electrophoresis; how it was run: as §2

Chain of DNA topoisomerase 2-alpha (Homo sapiens) (P11388 whole entry): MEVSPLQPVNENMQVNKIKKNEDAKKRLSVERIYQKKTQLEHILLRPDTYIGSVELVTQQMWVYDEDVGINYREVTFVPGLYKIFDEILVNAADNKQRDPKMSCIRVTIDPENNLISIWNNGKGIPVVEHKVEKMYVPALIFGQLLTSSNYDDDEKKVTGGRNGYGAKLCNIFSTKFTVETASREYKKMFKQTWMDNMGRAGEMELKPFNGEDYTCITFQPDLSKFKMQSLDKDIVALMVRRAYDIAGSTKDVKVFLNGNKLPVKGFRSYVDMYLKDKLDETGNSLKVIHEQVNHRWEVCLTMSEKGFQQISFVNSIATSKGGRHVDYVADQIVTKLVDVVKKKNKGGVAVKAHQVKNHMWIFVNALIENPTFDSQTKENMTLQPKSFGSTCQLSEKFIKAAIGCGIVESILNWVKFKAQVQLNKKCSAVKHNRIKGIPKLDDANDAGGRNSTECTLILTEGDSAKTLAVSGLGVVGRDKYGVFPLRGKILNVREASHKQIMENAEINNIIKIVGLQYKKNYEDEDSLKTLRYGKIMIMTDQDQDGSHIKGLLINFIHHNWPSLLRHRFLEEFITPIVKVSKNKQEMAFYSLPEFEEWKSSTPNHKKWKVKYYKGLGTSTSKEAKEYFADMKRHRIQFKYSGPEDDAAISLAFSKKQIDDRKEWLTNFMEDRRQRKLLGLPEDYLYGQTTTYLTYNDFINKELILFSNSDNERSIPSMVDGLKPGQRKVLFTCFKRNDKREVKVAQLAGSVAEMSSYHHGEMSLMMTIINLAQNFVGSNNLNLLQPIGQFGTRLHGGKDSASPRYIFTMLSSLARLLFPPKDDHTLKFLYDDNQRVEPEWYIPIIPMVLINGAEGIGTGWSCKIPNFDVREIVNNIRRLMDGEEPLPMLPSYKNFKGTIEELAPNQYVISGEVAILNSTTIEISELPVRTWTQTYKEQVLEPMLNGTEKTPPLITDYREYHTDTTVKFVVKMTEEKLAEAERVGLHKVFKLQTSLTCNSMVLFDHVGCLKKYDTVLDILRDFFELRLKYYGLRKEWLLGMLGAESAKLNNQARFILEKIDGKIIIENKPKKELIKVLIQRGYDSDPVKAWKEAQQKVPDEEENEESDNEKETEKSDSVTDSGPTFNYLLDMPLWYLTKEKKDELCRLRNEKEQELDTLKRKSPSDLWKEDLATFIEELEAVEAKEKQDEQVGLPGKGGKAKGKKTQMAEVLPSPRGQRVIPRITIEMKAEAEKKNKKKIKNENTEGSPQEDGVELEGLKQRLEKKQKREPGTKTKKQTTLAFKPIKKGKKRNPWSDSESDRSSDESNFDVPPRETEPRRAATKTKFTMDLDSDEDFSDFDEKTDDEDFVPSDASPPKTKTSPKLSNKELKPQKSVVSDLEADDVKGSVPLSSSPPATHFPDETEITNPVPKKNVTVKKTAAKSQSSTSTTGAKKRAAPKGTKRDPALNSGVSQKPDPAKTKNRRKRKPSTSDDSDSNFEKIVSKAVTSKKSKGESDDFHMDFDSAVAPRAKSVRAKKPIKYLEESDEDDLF

Structure (SMILES) | IC50 [1] [µM] | IC50 [2] [µM] | IC50 [3] [µM] | other results
CC(C)(C)Nc1nc2ccccc2nc1Oc1ccc(C(=O)NCC(=O)O)cc1 | > 50 | > 50 | > 50 | –
CC[C@@H](C)[C@H](NC(=O)c1ccc(Oc2nc3ccccc3nc2NC(C)(C)C)cc1)C(=O)O | 11.3 | 13.4 | 18.3 | inhibition in vivo at 10 mg/kg/day [4]: 27.6%; Activity (Mus musculus [5]): 21.84 g; Activity [6]: 0.211 g; Activity (Mus musculus [7]): Non-Toxic
Cc1nc2cc(Cl)ccc2nc1Oc1ccc(C(=O)N[C@@H](C)C(=O)O)cc1 | 19.4 | 30 | 20.9 | –
CC[C@@H](C)[C@H](NC(=O)c1ccc(Oc2nc3ccccc3nc2NC(C)(C)C)cc1)C(=O)OC | 33.4 | 31.9 | 38.7 | –
Cc1nc2ccccc2nc1Oc1ccc(C(=O)N[C@@H](CC(C)C)C(=O)O)cc1 | 14.7 | 17.3 | 19.5 | inhibition in vivo at 10 mg/kg/day [4]: 11%; Activity (Mus musculus [5]): 22.46 g; Activity [6]: 0.238 g; Activity (Mus musculus [7]): Non-Toxic
COc1cc([C@@H]2c3cc4c(cc3[C@@H](O[C@@H]3O[C@@H]5CO[C@@H](C)O[C@H]5[C@H](O)[C@H]3O)[C@H]3COC(=O)[C@H]23)OCO4)cc(OC)c1O | – | – | – | inhibition [8]: Active
COc1cccc2c1C(=O)c1c(O)c3c(c(O)c1C2=O)C[C@@](O)(C(=O)CO)C[C@@H]3O[C@H]1C[C@H](N)[C@H](O)[C@H](C)O1 [DOXORUBICIN] | – | 11.5 | 13.5 | inhibition in vivo at 10 mg/kg/day [4]: 59.9%; Activity (Mus musculus [5]): 23.32 g; Activity [6]: 0.217 g
CC(C)C[C@H](NC(=O)c1ccc(Oc2nc3ccccc3nc2NC(C)(C)C)cc1)C(=O)O | 40.3 | 39.2 | 42.3 | –
COC(=O)[C@H](CC(C)C)NC(=O)c1ccc(Oc2nc3ccccc3nc2C)cc1 | 25.5 | 21.6 | 22.6 | –
CC(C)(C)Nc1nc2ccccc2nc1Oc1ccc(C(=O)N[C@@H](Cc2ccccc2)C(=O)O)cc1 | 25.3 | 20.5 | 15.2 | –
CC[C@@H](C)[C@H](NC(=O)c1ccc(Oc2nc3ccccc3nc2C)cc1)C(=O)OC | 36.1 | > 50 | 38.3 | –
CC[C@@H](C)[C@H](NC(=O)c1ccc(Oc2nc3ccccc3nc2C)cc1)C(=O)O | 35.7 | 33.2 | 30.5 | –
COC(=O)[C@H](Cc1ccccc1)NC(=O)c1ccc(Oc2nc3cc(Cl)ccc3nc2C)cc1 | 25.5 | 28.8 | 27.5 | –
COC(=O)[C@H](Cc1ccccc1)NC(=O)c1ccc(Oc2nc3ccccc3nc2NC(C)(C)C)cc1 | > 50 | > 50 | 10.3 | –
COC(=O)[C@H](C)NC(=O)c1ccc(Oc2nc3ccccc3nc2NC(C)(C)C)cc1 | 38.4 | 55.2 | 42.2 | –
COC(=O)[C@H](C)NC(=O)c1ccc(Oc2nc3ccc(Cl)cc3nc2C)cc1 | 33.8 | 42.5 | 26 | –
CCCCCCCCCCCCNc1nc2ccccc2nc1Oc1ccc(C(=O)N[C@@H](Cc2ccccc2)C(=O)O)cc1 | 6.79 | 9.19 | 7.37 | inhibition in vivo at 10 mg/kg/day [4]: 33.7%; Activity (Mus musculus [5]): 20.85 g; inhibition [8]: Active; Activity [6]: 0.197 g; fold change (FC) [9]: 4

Structure (SMILES) | IC50 [1] [µM] | IC50 [2] [µM] | IC50 [3] [µM] | other results
Cc1nc2ccc(Cl)cc2nc1Oc1ccc(C(=O)N[C@@H](Cc2ccccc2)C(=O)O)cc1 | 20.2 | 20.2 | 21.5 | –
CCCCCCCCCCCCNc1nc2ccccc2nc1Oc1ccc(C(=O)N[C@H](C(=O)OC)[C@H](C)CC)cc1 | 43.3 | 40.3 | 30.8 | –
C[C@@H](Oc1ccc(Oc2cnc3ccc(Cl)cc3n2)cc1)C(=O)O [R(+)XK469] | – | – | – | IC50 [10]: 70 µM
C[C@H](NC(=O)c1ccc(Oc2nc3ccccc3nc2NC(C)(C)C)cc1)C(=O)O | 29.4 | 23.4 | 26.4 | –
CCCCCCCCCCCCNc1nc2ccccc2nc1Oc1ccc(C(=O)N[C@@H](C)C(=O)O)cc1 | 4.11 | 6.24 | 3.28 | inhibition in vivo at 10 mg/kg/day [4]: 42.5%; Activity (Mus musculus [5]): 24.62 g; inhibition [11]: Dose-dependent effect; Activity [6]: 0.23 g
COC(=O)[C@H](CC(C)C)NC(=O)c1ccc(Oc2nc3ccccc3nc2NC(C)(C)C)cc1 | > 50 | > 50 | > 50 | –
COC(=O)[C@H](CC(C)C)NC(=O)c1ccc(Oc2nc3ccc(Cl)cc3nc2C)cc1 | 22.8 | 37.6 | 32.6 | –
Cc1nc2ccc(Cl)cc2nc1Oc1ccc(C(=O)N[C@@H](CC(C)C)C(=O)O)cc1 | 15.1 | 16.4 | 14.5 | inhibition in vivo at 10 mg/kg/day [4]: 14.8%; Activity (Mus musculus [5]): 23.25 g; Activity [6]: 0.254 g; Activity (Mus musculus [7]): Non-Toxic
COC(=O)[C@H](CC(C)C)NC(=O)c1ccc(Oc2nc3cc(Cl)ccc3nc2C)cc1 | 19.1 | 18.6 | 22 | –
CCCCCCCCCCCCNc1nc2ccccc2nc1Oc1ccc(C(=O)N[C@@H](C)C(=O)OC)cc1 | 33.8 | 28.5 | 26.7 | –
Cc1nc2ccccc2nc1Oc1ccc(C(=O)N[C@@H](C)C(=O)O)cc1 | 25.6 | 22.3 | 28.1 | –
COC(=O)[C@H](C)NC(=O)c1ccc(Oc2nc3ccccc3nc2C)cc1 | 38.4 | 32.2 | 45.5 | –
CCCCCCCCCCCCNc1nc2ccccc2nc1Oc1ccc(C(=O)N[C@H](C(=O)O)[C@H](C)CC)cc1 | 30.4 | 35.5 | 21.5 | –
COC(=O)CNC(=O)c1ccc(Oc2nc3ccccc3nc2NC(C)(C)C)cc1 | > 50 | > 50 | > 50 | –
Cc1nc2cc(Cl)ccc2nc1Oc1ccc(C(=O)N[C@@H](CC(C)C)C(=O)O)cc1 | 17.4 | 25 | 21.3 | –
CCCCCCCCCCCCNc1nc2ccccc2nc1Oc1ccc(C(=O)N[C@@H](Cc2ccccc2)C(=O)OC)cc1 | 33.4 | 34.4 | 30.5 | –
